This is an account of results in ChEMBL document CHEMBL1141000, “cis-Nitromethylene neonicotinoids as new nicotinic family: synthesis, structural diversity, and insecticidal evaluation of hexahydroimidazo[1,2-alpha]pyridine” (2008).

Each structure is given as a SMILES string. ≈ marks a conversion by molar mass, not a printed value.

What all share (format): functional
Assay [1] deals with Aphis craccivora. Nature of the assay: Insecticidal activity against Aphis craccivora assessed as mortality at 500 mg/L.
Assay [2] relates to Aphis craccivora. Nature of the assay: Insecticidal activity against Aphis craccivora.
In assay [3] the test system is Nilaparvata lugens. Nature of the assay: Insecticidal activity against imidacloprid-resistant Nilaparvata lugens. The method, boiled down:
(§1)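 Nilaparvata lugens (brown planthopper), sensitive and imidacloprid-resistant strains tested separately, using a protocol similar to the pea aphid bioassay. Activity expressed as LC50 (mg/L).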

Assay [4] concerns Nilaparvata lugens. Nature of the assay: Insecticidal activity against imidacloprid-sensitive Nilaparvata lugens. A digest of the protocol:
as §1

As for `CCOC1CC(C(C)C)C([N+](=O)[O-])=C2N(Cc3ccc(Cl)nc3)CCN21` (stereo unspecified), in assay [1], the Activity was found to be 72%.

`CCC(C)OC1CC(C)C([N+](=O)[O-])=C2N(Cc3ccc(Cl)nc3)CCN21` (stereo unspecified): the Activity in assay [1] is reported as 0%.

`CCCC1CC(OC(C)C)N2CCN(Cc3ccc(Cl)nc3)C2=C1[N+](=O)[O-]` (stereo unspecified): the Activity in assay [1] was 79%.

As for `COC1C(C)CC([N+](=O)[O-])=C2N(Cc3ccc(Cl)nc3)CCN21` (stereo unspecified), in assay [1], the Activity was determined as 73%.

With `CC1C([N+](=O)[O-])=C2N(Cc3ccc(Cl)nc3)CCN2C(O)C1C` (stereo unspecified), the Activity in assay [1] worked out at 50%.

Take `O=[N+]([O-])C1=C2N(Cc3ccc(Cl)nc3)CCN2C(O)C2CCCCC12` (stereo unspecified): the Activity in assay [1] stood at 0%.

A word on the LC50: it is the concentration that kills 50% of the test population. Turning to `CCCOC1CC(CC)C([N+](=O)[O-])=C2N(Cc3ccc(Cl)nc3)CCN21` (stereo unspecified), the median lethal concentration (LC50) in assay [2] came to 86.4 mg/L (≈ 227 µM). In addition, the Activity in assay [1] was found to be 100%.

As for `CCC1CC(OC(C)C)N2CCN(Cc3ccc(Cl)nc3)C2=C1[N+](=O)[O-]` (stereo unspecified), the 50% lethal concentration (LC50) in assay [2] stood at 88.9 mg/L (≈ 233 µM). In assay [1], the Activity is listed as 100%.

In the case of `CC1CC(OCc2ccccc2)N2CCN(Cc3ccc(Cl)nc3)C2=C1[N+](=O)[O-]` (stereo unspecified), in assay [1], the Activity is reported as 94%.

In the case of `CCC1CC(OC)N2CCN(Cc3ccc(Cl)nc3)C2=C1[N+](=O)[O-]` (stereo unspecified), the LC50 in assay [3] worked out at 8.87 mg/L (≈ 25.1 µM); in assay [4] it was 1.07 mg/L (≈ 3.03 µM). The Activity in assay [1] worked out at 90%.

As for `CC1CC(OC2CCCCC2)N2CCN(Cc3ccc(Cl)nc3)C2=C1[N+](=O)[O-]` (stereo unspecified), in assay [1], the Activity was 0%.

For the compound `COC1CC(c2ccccc2)C([N+](=O)[O-])=C2N(Cc3ccc(Cl)nc3)CCN21` (stereo unspecified), the Activity in assay [1] turned out to be 50%.

`CCOC1CC(c2ccccc2)C([N+](=O)[O-])=C2N(Cc3ccc(Cl)nc3)CCN21` (stereo unspecified): in assay [1], the Activity was 89%.

For the compound `CC1(O)CCC([N+](=O)[O-])=C2N(Cc3ccc(Cl)nc3)CCN21` (stereo unspecified), in assay [1], the Activity is recorded as 90%.

As to `CCCC1CC(OC)N2CCN(Cc3ccc(Cl)nc3)C2=C1[N+](=O)[O-]` (stereo unspecified), the Activity in assay [1] stood at 89%.

`CCCOC1CC(CCC)C([N+](=O)[O-])=C2N(Cc3ccc(Cl)nc3)CCN21` (stereo unspecified): the Activity in assay [1] stood at 82%.

Regarding `CCCOC1CC(c2ccccc2)C([N+](=O)[O-])=C2N(Cc3ccc(Cl)nc3)CCN21` (stereo unspecified), in assay [1], the Activity amounted to 45%.

In the case of `CC(C)OC1CC(c2ccccc2)C([N+](=O)[O-])=C2N(Cc3ccc(Cl)nc3)CCN21` (stereo unspecified), the Activity in assay [1] amounted to 0%.

Consider `CCC1C([N+](=O)[O-])=C2N(Cc3ccc(Cl)nc3)CCN2C(O)C1C` (stereo unspecified), for which the Activity in assay [1] was 0%.

In the case of `CCCC1CC(O)N2CCN(Cc3ccc(Cl)nc3)C2=C1[N+](=O)[O-]` (stereo unspecified), in assay [1], the Activity is 25%.

Take `O=[N+]([O-])C1=C2N(Cc3ccc(Cl)nc3)CCN2C(O)CC1c1ccc([N+](=O)[O-])cc1` (stereo unspecified): in assay [1], the Activity came out at 0%.

On to `CC(C)OC1CC(C)C([N+](=O)[O-])=C2N(Cc3ccc(Cl)nc3)CCN21` (stereo unspecified), for which the LC50 stood at 6.33 mg/L (≈ 17.3 µM) in assay [3], 96.2 mg/L (≈ 262 µM) in assay [2] and 5.57 mg/L (≈ 15.2 µM) in assay [4]. Moreover, the Activity in assay [1] was determined as 100%.

On to `COC1CC(C)C([N+](=O)[O-])=C2N(Cc3ccc(Cl)nc3)CCN21` (stereo unspecified), for which, in assay [2], the LC50 was 50 mg/L (≈ 148 µM). In addition, in assay [1], the Activity is 100%.

With `CCCCOC1CC(C)C([N+](=O)[O-])=C2N(Cc3ccc(Cl)nc3)CCN21` (stereo unspecified), the Activity in assay [1] is listed as 58.4%.

In the case of `CC(C)C1CC(O)N2CCN(Cc3ccc(Cl)nc3)C2=C1[N+](=O)[O-]` (stereo unspecified), in assay [1], the Activity came to 0%.

With `O=[N+]([O-])C1=C2N(Cc3ccc(Cl)nc3)CCN2C(O)CC1c1ccccc1` (stereo unspecified), the Activity in assay [1] came out at 30%.

For `CCCCC1CC(O)N2CCN(Cc3ccc(Cl)nc3)C2=C1[N+](=O)[O-]` (stereo unspecified), the Activity in assay [1] is listed as 85%.

Consider `C=CCOC1CC(C)C([N+](=O)[O-])=C2N(Cc3ccc(Cl)nc3)CCN21` (stereo unspecified), for which, in assay [1], the Activity is on record as 100%.

As for `CC1CC(O)N2CCN(Cc3ccc(Cl)nc3)C2=C1[N+](=O)[O-]` (stereo unspecified), the LC50 was 7.36 mg/L (≈ 22.7 µM) in assay [3], 31.5 mg/L (≈ 97 µM) in assay [2] and 20.7 mg/L (≈ 63.8 µM) in assay [4]. Further, the Activity in assay [1] was found to be 100%.

As to `CCOC1CC(CC)C([N+](=O)[O-])=C2N(Cc3ccc(Cl)nc3)CCN21` (stereo unspecified), the LC50 in assay [2] stood at 48.9 mg/L (≈ 133 µM). Moreover, the Activity in assay [1] was found to be 100%.

Regarding `CC1CC(OCCO)N2CCN(Cc3ccc(Cl)nc3)C2=C1[N+](=O)[O-]` (stereo unspecified), the Activity in assay [1] worked out at 0%.

As to `CCCC1CC(OCC)N2CCN(Cc3ccc(Cl)nc3)C2=C1[N+](=O)[O-]` (stereo unspecified), the Activity in assay [1] was found to be 95%.

As for `CC1CC([N+](=O)[O-])=C2N(Cc3ccc(Cl)nc3)CCN2C1O` (stereo unspecified), in assay [1], the Activity came out at 70%.

Consider `CC(C)OC1C(C)CC([N+](=O)[O-])=C2N(Cc3ccc(Cl)nc3)CCN21` (stereo unspecified), for which the Activity in assay [1] is 67%.

On to `CCOC1CC(C)C([N+](=O)[O-])=C2N(Cc3ccc(Cl)nc3)CCN21` (stereo unspecified), for which the LC50 in assay [2] was 65.4 mg/L (≈ 185 µM). Moreover, in assay [1], the Activity is 100%.

In assay [2], `CC1CC(OCCCl)N2CCN(Cc3ccc(Cl)nc3)C2=C1[N+](=O)[O-]` (stereo unspecified) yielded a median lethal concentration (LC50) of 74.7 mg/L (≈ 193 µM). The Activity in assay [1] came to 100%.

`CC(C)COC1CC(C)C([N+](=O)[O-])=C2N(Cc3ccc(Cl)nc3)CCN21` (stereo unspecified): the Activity in assay [1] worked out at 0%.

Compound `CCC1CC(O)N2CCN(Cc3ccc(Cl)nc3)C2=C1[N+](=O)[O-]` (stereo unspecified) came in with a 50% lethal concentration (LC50) in assay [2] of 61 mg/L (≈ 180 µM). The Activity in assay [1] is given as 100%.

Regarding `O=[N+]([O-])/N=C1\NCCN1Cc1ccc(Cl)nc1` [IMIDACLOPRID], the results for the LC50 in assay [3], in assay [2] and in assay [4] were 19.7 mg/L (≈ 77.2 µM), 7.9 mg/L (≈ 30.9 µM) and 0.14 mg/L (≈ 0.548 µM), respectively. The Activity in assay [1] is listed as 100%.

Take `CCCOC1CC(C)C([N+](=O)[O-])=C2N(Cc3ccc(Cl)nc3)CCN21` (stereo unspecified) [PAICHONGDING]: the 50% lethal concentration (LC50) in assay [3] worked out at 7.2 mg/L (≈ 19.6 µM); in assay [2] it was 33.7 mg/L (≈ 91.8 µM); in assay [4] it was 7.35 mg/L (≈ 20 µM). Moreover, in assay [1], the Activity is 100%.
